Assay results from paper PMC8154590 (The Journal of antibiotics, 2021).
Where a name gives a salt, the structure may show the parent alone.

Test system: M. smegmatis 70S ribosome (spectinomycin site: helix-34 of 16S rRNA and RpsE protein)
Experiment: cell-free translation, luciferase read-out
Assay type: biochemical, Mycolicibacterium smegmatis
Details: purified 70S ribosomes, firefly luciferase mRNA
Outline: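 Purified M. smegmatis 70S ribosomes were used in translation reactions programmed with firefly luciferase mRNA that was transcribed in vitro with T7 RNA polymerase. Inhibition was read as loss of luciferase activity. IC50 was taken as the drug concentration that inhibits luciferase activity by 50%.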

## CN[C@H]1C[C@@H](NC)[C@H](O)[C@H]2O[C@@H]3O[C@H](C)CC(=O)[C@]3(O)O[C@@H]21 [compound 9, 2-Deoxyspectinomycin dihydrochloride]
  Ribosome translation inhibition IC50: > 60 µg/mL

## CN[C@@H]1[C@H](O)[C@H](NC)[C@H]2O[C@@]3(O)C(=O)C[C@@H](C)O[C@H]3O[C@@H]2[C@H]1O [compound 1, Spectinomycin]
  Ribosome translation inhibition IC50: 0.36 µg/mL

## CN[C@@H]1[C@H](O)[C@H](NC)[C@H]2O[C@@]3(O)C(=O)C[C@@H](C)O[C@H]3O[C@@H]2[C@@H]1Cl [compound 8, 6-Epi-chloro-6-deoxyspectinomycin dihydrochloride]
  Ribosome translation inhibition IC50: 54.7 µg/mL

## CN[C@H]1[C@@H](O)[C@@H](NC)C[C@H]2O[C@@H]3O[C@H](C)C[C@@](O)(CNCc4ccc(F)cc4)[C@]3(O)O[C@H]12 [compound 7, 6-Deoxy-3’-dihydro-3’(R)-[(4-fluorobenzyl)aminomethyl]spectinomycin trihydrochloride]
  Ribosome translation inhibition IC50: 23.3 µg/mL

## CN[C@H]1C[C@@H](NC)[C@H](O)[C@H]2O[C@@H]3O[C@H](C)C[C@@H](NC(=O)Cc4ccccn4)[C@]3(O)O[C@@H]21 [compound 10, 2-Deoxy-3’-deoxy-3’-dihydro-3’(R)-[(pyridin-2-yl)acetylamino]spectinomycin dihydrochloride]
  Ribosome translation inhibition IC50: 10.2 µg/mL
